Tests used:
Format in all cases: functional
[1] = test system: CCRF-CEM; assay: Growth inhibition of human CCRF-CEM cells by sulforhodamine B assay
Method in brief: (§1)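 Five-dose response testing across a 57-line human tumour panel (leukemia, non-small cell lung, colon, CNS, melanoma, ovarian, renal, prostate, breast), done after a single-dose primary screen run per the NCI method. Effect plotted against log10 molar drug concentration for each cell line. GI50 is the concentration giving a 50% reduction in net protein increase versus control cells.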

[2] = test system: HL-60(TB); assay: Growth inhibition of human HL-60(TB) cells by sulforhodamine B assay; method in brief: as §1
[3] = test system: K562; assay: Growth inhibition of human K562 cells by sulforhodamine B assay; method in brief: as §1
[4] = test system: MOLT-4; assay: Growth inhibition of human MOLT4 cells by sulforhodamine B assay; method in brief: as §1
[5] = Growth inhibition of human […] cells by sulforhodamine B assay; method in brief: as §1
[6] = test system: A549; assay: Growth inhibition of human A549 cells by sulforhodamine B assay
Method in brief: (§2)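 Five-dose response testing across the 57-line human tumour panel. Growth effect was plotted against log10 drug concentration for each cell line. GI50 is the molar concentration giving a 50% reduction in net protein increase relative to untreated control cells. TGI (total growth inhibition) and LC50 (concentration lethal to 50% of cells) were read from the same curves.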

[7] = test system: EKVX; assay: Growth inhibition of human EKVX cells by sulforhodamine B assay; method in brief: as §1
[8] = test system: HOP-62; assay: Growth inhibition of human HOP62 cells by sulforhodamine B assay; method in brief: as §1
[9] = test system: NCI-H226; assay: Growth inhibition of human NCI-H226 cells by sulforhodamine B assay; method in brief: as §1
[10] = test system: NCI-H23; assay: Growth inhibition of human NCI-H23 cells by sulforhodamine B assay; method in brief: as §1
[11] = test system: NCI-H322M; assay: Growth inhibition of human NCI-H322M cells by sulforhodamine B assay; method in brief: as §1
[12] = test system: NCI-H460; assay: Growth inhibition of human NCI-H460 cells by sulforhodamine B assay; method in brief: as §1
[13] = test system: NCI-H522; assay: Growth inhibition of human NCI-H522 cells by sulforhodamine B assay; method in brief: as §1
[14] = test system: COLO 205; assay: Growth inhibition of human COLO205 cells by sulforhodamine B assay; method in brief: as §1
[15] = test system: HCC 2998; assay: Growth inhibition of human HCC2998 cells by sulforhodamine B assay; method in brief: as §1
[16] = test system: HCT-116; assay: Growth inhibition of human HCT116 cells by sulforhodamine B assay; method in brief: as §1
[17] = test system: HCT-15; assay: Growth inhibition of human HCT15 cells by sulforhodamine B assay; method in brief: as §1
[18] = test system: HT-29; assay: Growth inhibition of human HT-29 cells by sulforhodamine B assay; method in brief: as §1
[19] = test system: KM12; assay: Growth inhibition of human KM12 cells by sulforhodamine B assay; method in brief: as §1
[20] = test system: SW-620; assay: Growth inhibition of human SW620 cells by sulforhodamine B assay; method in brief: as §1
[21] = test system: SF-268; assay: Growth inhibition of human SF268 cells by sulforhodamine B assay; method in brief: as §1
[22] = test system: SF-295; assay: Growth inhibition of human SF295 cells by sulforhodamine B assay; method in brief: as §1
[23] = test system: SF-539; assay: Growth inhibition of human SF539 cells by sulforhodamine B assay; method in brief: as §1
[24] = test system: SNB-19; assay: Growth inhibition of human SNB19 cells by sulforhodamine B assay; method in brief: as §1
[25] = test system: SNB-75; assay: Growth inhibition of human SNB75 cells by sulforhodamine B assay; method in brief: as §1
[26] = test system: LOX IMVI; assay: Growth inhibition of human LOXIMVI cells by sulforhodamine B assay; method in brief: as §2
[27] = test system: Malme-3M; assay: Growth inhibition of human MALME-3M cells by sulforhodamine B assay; method in brief: as §1
[28] = test system: M14; assay: Growth inhibition of human M14 cells by sulforhodamine B assay; method in brief: as §1
[29] = test system: MDA-MB-435; assay: Growth inhibition of human MDA-MB-435 cells by sulforhodamine B assay; method in brief: as §1
[30] = test system: SK-MEL-2; assay: Growth inhibition of human SK-MEL-2 cells by sulforhodamine B assay; method in brief: as §1
[31] = test system: SK-MEL-28; assay: Growth inhibition of human SK-MEL-28 cells by sulforhodamine B assay; method in brief: as §1
[32] = test system: SK-MEL-5; assay: Growth inhibition of human SK-MEL-5 cells by sulforhodamine B assay; method in brief: as §1
[33] = test system: UACC-257; assay: Growth inhibition of human UACC257 cells by sulforhodamine B assay
Method in brief: (§3)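 Part of a 57-line human tumour cell panel run at five doses. Growth effect was plotted against log10 molar drug concentration for each cell line. GI50 is the concentration giving a 50% reduction in net protein increase relative to untreated control cells, read from the dose-response curve.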

[34] = test system: UACC-62; assay: Growth inhibition of human UACC62 cells by sulforhodamine B assay; method in brief: as §3
[35] = test system: IGROV-1; assay: Growth inhibition of human IGROV1 cells by sulforhodamine B assay; method in brief: as §1
[36] = test system: OVCAR-3; assay: Growth inhibition of human OVCAR-3 cells by sulforhodamine B assay; method in brief: as §1
[37] = test system: OVCAR-4; assay: Growth inhibition of human OVCAR4 cells by sulforhodamine B assay; method in brief: as §1
[38] = test system: OVCAR-5; assay: Growth inhibition of human OVCAR5 cells by sulforhodamine B assay; method in brief: as §1
[39] = test system: OVCAR-8; assay: Growth inhibition of human OVCAR8 cells by sulforhodamine B assay; method in brief: as §1
[40] = test system: NCI/ADR-RES; assay: Growth inhibition of human NCI/ADR-RES cells by sulforhodamine B assay; method in brief: as §1
[41] = test system: SK-OV-3; assay: Growth inhibition of human SKOV3 cells by sulforhodamine B assay; method in brief: as §1
[42] = test system: 786-0; assay: Growth inhibition of human 786-0 cells by sulforhodamine B assay; method in brief: as §1
[43] = test system: A498; assay: Growth inhibition of human A498 cells by sulforhodamine B assay; method in brief: as §1
[44] = test system: ACHN; assay: Growth inhibition of human ACHN cells by sulforhodamine B assay; method in brief: as §1
[45] = test system: CAKI-1; assay: Growth inhibition of human Caki1 cells by sulforhodamine B assay; method in brief: as §1
[46] = test system: RXF 393; assay: Growth inhibition of human RXF393 cells by sulforhodamine B assay; method in brief: as §1
[47] = test system: SN12C; assay: Growth inhibition of human SN12C cells by sulforhodamine B assay; method in brief: as §1
[48] = test system: TK-10; assay: Growth inhibition of human TK10 cells by sulforhodamine B assay; method in brief: as §3
[49] = test system: UO-31; assay: Growth inhibition of human UO31 cells by sulforhodamine B assay; method in brief: as §3
[50] = test system: PC-3; assay: Growth inhibition of human PC3 cells by sulforhodamine B assay; method in brief: as §1
[51] = test system: DU-145; assay: Growth inhibition of human DU145 cells by sulforhodamine B assay; method in brief: as §1
[52] = test system: MCF7; assay: Growth inhibition of human MCF7 cells by sulforhodamine B assay; method in brief: as §1
[53] = test system: MDA-MB-231; assay: Growth inhibition of human MDA-MB-231 cells by sulforhodamine B assay; method in brief: as §1
[54] = Growth inhibition of human Hs 578T cells by sulforhodamine B assay; method in brief: as §1
[55] = test system: BT-549; assay: Growth inhibition of human BT549 cells by sulforhodamine B assay; method in brief: as §1
[56] = test system: T47D; assay: Growth inhibition of human T47D cells by sulforhodamine B assay; method in brief: as §3
[57] = test system: MDA-MB-468; assay: Growth inhibition of human MDA-MB-468 cells by sulforhodamine B assay; method in brief: as §1
[58] = read-out: LC50 (the source's name)

## COc1ccc(CN2C(=O)C(O)(C3C(=O)NC(=N)N3C)c3ccccc32)cc1 (centres undefined)
[1]
  GI50: 2.18 µM
[1]; [58]
  CC50: > 100 µM
[2]
  GI50: 4.91 µM
  LC50: > 100 µM
[3]
  GI50: 3.73 µM
[3]; [58]
  CC50: > 100 µM
[4]
  GI50: 4.79 µM
[4]; [58]
  CC50: > 100 µM
[5]
  GI50: 2.87 µM
[5]; [58]
  CC50: > 100 µM
[6]
  GI50: 43.6 µM
  LC50: > 100 µM
[7]
  GI50: 71.7 µM
  LC50: > 100 µM
[8]
  GI50: 4.31 µM
[8]; [58]
  CC50: > 100 µM
[9]
  GI50: 38.4 µM
[9]; [58]
  CC50: > 100 µM
[10]
  GI50: 13.9 µM
  LC50: > 100 µM
[11]
  GI50: 41.1 µM
[11]; [58]
  CC50: > 100 µM
[12]
  GI50: 29 µM
  LC50: > 100 µM
[13]
  GI50: 3.65 µM
  LC50 (concentration killing 50% of cells): > 100 µM
[14]
  GI50: 19.9 µM
[14]; [58]
  CC50: > 100 µM
[15]
  GI50: 12.8 µM
  LC50: 63.9 µM
[16]
  GI50: 2.4 µM
  LC50: > 100 µM
[17]
  GI50: 11.8 µM
  LC50 (concentration killing 50% of starting cells): > 100 µM
[18]
  GI50: 4.06 µM
  LC50: > 100 µM
[19]
  GI50: 2.87 µM
[19]; [58]
  CC50: 80.4 µM
[20]
  GI50: 4.12 µM
[20]; [58]
  CC50: > 100 µM
[21]
  GI50: 5 µM
[21]; [58]
  CC50: > 100 µM
[22]
  GI50: 26 µM
[22]; [58]
  CC50: > 100 µM
[23]
  GI50: 3.73 µM
[23]; [58]
  CC50: > 100 µM
[24]
  GI50: 30.6 µM
[24]; [58]
  CC50: > 100 µM
[25]
  GI50: 28.8 µM
[25]; [58]
  CC50: > 100 µM
[26]
  GI50: 8.09 µM
[26]; [58]
  CC50: > 100 µM
[27]
  GI50: 27.4 µM
[27]; [58]
  CC50: > 100 µM
[28]
  GI50: 4.93 µM
  LC50: > 100 µM
[29]
  GI50: 10.6 µM
[29]; [58]
  CC50: > 100 µM
[30]
  GI50: 95.2 µM
[30]; [58]
  CC50: > 100 µM
[31]
  GI50: 36.9 µM
[31]; [58]
  CC50: > 100 µM
[32]
  GI50: 37.3 µM
[32]; [58]
  CC50: > 100 µM
[33]
  GI50: 6.28 µM
  LC50: > 100 µM
[34]
  GI50: 27.7 µM
[34]; [58]
  CC50: > 100 µM
[35]
  GI50: 3.26 µM
[35]; [58]
  CC50: > 100 µM
[36]
  GI50: 2.29 µM
[36]; [58]
  CC50: 30.1 µM
[37]
  GI50: 7.13 µM
[37]; [58]
  CC50: > 100 µM
[38]
  GI50: 42.1 µM
[38]; [58]
  CC50: > 100 µM
[39]
  GI50: 3.52 µM
[39]; [58]
  CC50: > 100 µM
[40]
  GI50: 1.99 µM
[40]; [58]
  CC50: > 100 µM
[41]
  GI50: 45.5 µM
[41]; [58]
  CC50: > 100 µM
[42]
  GI50: 23 µM
[42]; [58]
  CC50: > 100 µM
[43]
  GI50: > 100 µM
[43]; [58]
  CC50: > 100 µM
[44]
  GI50: > 100 µM
[44]; [58]
  CC50: > 100 µM
[45]
  GI50: 53.9 µM
[45]; [58]
  CC50: > 100 µM
[46]
  GI50: 7.4 µM
[46]; [58]
  CC50: > 100 µM
[47]
  GI50: > 100 µM
[47]; [58]
  CC50: > 100 µM
[48]
  GI50: > 100 µM
[48]; [58]
  CC50: > 100 µM
[49]
  GI50: 83.2 µM
[49]; [58]
  CC50: > 100 µM
[50]
  GI50: 46.9 µM
[50]; [58]
  CC50: > 100 µM
[51]
  GI50: 21.4 µM
[51]; [58]
  CC50: > 100 µM
[52]
  GI50: 6.93 µM
  LC50 (concentration killing 50% of starting cells): > 100 µM
[53]
  GI50: 19.4 µM
[53]; [58]
  CC50: > 100 µM
[54]
  GI50: 60.3 µM
[54]; [58]
  CC50: > 100 µM
[55]
  GI50: 8.45 µM
  LC50: 97 µM
[56]
  GI50: 32 µM
  LC50: > 100 µM
[57]
  GI50: 11.6 µM
  LC50 (concentration causing 50% net cell kill): > 100 µM

Source: ChEMBL document CHEMBL1208737, “Synthesis and in vitro evaluation of N-alkyl-3-hydroxy-3-(2-imino-3-methyl-5-oxoimidazolidin-4-yl)indolin-2-one analogs as potential anticancer agents” (2010)
